CHOP UPR activ: apoptotic UPR (CHOP) activation | CHO-CHOP luciferase reporter, luminescence; percent of tunicamycin response over DMSO baseline | activation, % at 10 µM | 330,000 tested, 0.34% active | AID 449763;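 active = at 10 µM dose, activation of 40% or more, normalized to positive control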
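Test system: CHO CHOP reporter cells. Input: 500 CHO-CHOP cells per well. Medium: F12 with 10% FBS. Technique: luciferase luminescence. Measure: percent activation relative to tunicamycin control. Dosing: 10 µM compound, 0.5% DMSO. Timing: 16-18 h cell attachment, then 6 h compound exposure, 37 °C.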
MDM2 E3 inh: inhibitors of human Mdm2 E3 ubiquitin ligase. Q00987. cell-based MDM2 ubiquitination luciferase reporter, 2 h; 0 = plate control, 100 = twice control, blank-subtracted. signal enhancement, % at 5 µM. 210,000 tested, 0.11% active. AID 1230;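 active = signal enhancement of 30% or more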;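 note: luminescence tracks abundance of the self-degrading MDM2-luciferase fusion protein; higher signal means inhibition of MDM2 E3 ligase activity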
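test system = mammalian cells stably expressing self-ubiquitinating, self-degrading MDM2 E3–luciferase fusion | quantity = 2000 cells/well | incubation = cell settling 4 h, compound treatment 2 h, both 37 °C | signal = luminescence with SteadyLite reagent, 15 min at room temperature | evaluation = % enhancement relative to plate controls after blank subtraction | benchmarks = plate controls and plate blanks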
UPR XBP1 act: activators of adaptive arm of unfolded protein response (XBP1); activation, % at 20 µM; 330,000 tested, 0.33% active; AID 463104; CHO-XBP1 luciferase reporter, IRE1-XBP1 UPR activation, luminescence; percent of tunicamycin response, DMSO as zero;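 active = versus positive control, 20 µM dose yields 30% or more activation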
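Material – CHO cell line with stable XBP1 luciferase reporter · Buffer or medium – F12 plus 10% FBS · Compound – single point, 20 µM final compound, 1% DMSO · Schedule – 16-18 h cell attachment at 37 °C, then 6 h compound exposure · Signal – Steady-Glo luminescence read · Benchmarks – high control tunicamycin 10 µg/mL final, low control DMSO vehicle only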
Mdm2 MdmX PPI: human Mdm2/MdmX binding inhibition; O15151+Q00987; SaOS-2 split-luciferase Mdm2/MdmX complementation, luminescence; inhibition, % at 8 µM; 330,000 tested, 3% active; AID 485346;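 active = inhibition of at least 50% at 8 µM in the primary screen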
B2AR ag: agonists of human beta-2 adrenergic receptor inducing internalization. P07550. Am2.2-beta2AR cells, FAP receptor internalization, flow cytometry. response, % (test concentration not listed). 340,000 tested, 0.43% active;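 active = response above a set limit, near 3 SD of response in nonfluorescent compounds, cut at about 42% in these data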
Target sequence (P07550 whole entry, looked up): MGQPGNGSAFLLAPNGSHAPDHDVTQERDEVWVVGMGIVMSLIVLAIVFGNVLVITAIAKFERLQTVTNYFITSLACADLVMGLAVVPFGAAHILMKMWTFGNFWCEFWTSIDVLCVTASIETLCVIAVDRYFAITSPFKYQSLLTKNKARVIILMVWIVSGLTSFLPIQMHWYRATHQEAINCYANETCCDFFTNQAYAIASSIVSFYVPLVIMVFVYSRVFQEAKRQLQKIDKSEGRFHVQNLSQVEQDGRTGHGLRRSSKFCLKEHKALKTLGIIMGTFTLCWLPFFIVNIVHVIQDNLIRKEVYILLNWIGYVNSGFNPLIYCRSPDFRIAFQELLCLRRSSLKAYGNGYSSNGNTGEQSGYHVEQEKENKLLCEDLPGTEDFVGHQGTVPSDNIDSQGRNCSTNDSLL
Dynein cargo inh: blocks dynein driven cargo transport along microtubules; 3617.4 mouse cells, GR-EGFP nuclear translocation imaging; test concentration mostly 20 µM; stimulated with dexamethasone, 1 µM; active compounds read low; z-score, hits read low; 220,000 tested, 0.47% active; AID 1381;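 active = plate z-score of nuclear minus cytoplasmic receptor signal below a set negative limit, without overly bright fluorescence or cell loss, cut at about -3.5 in these data, passing the limit was not always enough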;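 note: z-score of nuclear minus cytoplasmic ring GR-EGFP intensity difference per well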
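Buffer or medium – tet-free medium with charcoal-stripped serum · Signal – automated 10x imaging of fixed Hoechst-stained cells · Also added – dexamethasone agonist, 1.0 µM final, for 30 min · Incubation – induction 48 h, compound 1 h, agonist 30 min · Read-out – GR-EGFP nuclear translocation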
Mdm2 MdmX conf: human Mdm2/MdmX binding inhibition, confirmed. shares compounds with Mdm2 MdmX PPI. luminescent assay. inhibition, % at 8 µM. 10,000 tested, 55% active. AID 489028; in the data active = inhibition above about 40%
Full FLuc ctr: full-length luciferase inhibition in Mdm2/MdmX counter-screen; shares compounds with Mdm2 MdmX PPI; SaOS-2 full-length luciferase counterscreen, luminescence; inhibition, % at 8 µM; 6,200 tested, 77% active; AID 504607;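 active = mean inhibition at 8 µM reaching about 37%, which flags the compound as non-specific, limit read from the data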;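 note: p53-null SaOS-2 cells with luciferase driven by a doxycycline-inducible promoter; compound on cells about two nights before reading with doxycycline added after day one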
Each line names hits and unclear results; the compound was inactive in the other large screens (follow-up assays come after a bar, where shown). Hits are enriched below; roughly 3.7% of the tested compounds scored in any of these assays.

CC1(c2ccccc2Br)NC(=O)N(CC(=O)NC2CCCCC2)C1=O (centres undefined)	none (no result: MDM2 E3 inh, Dynein cargo inh)
Cc1cc(Oc2nc3c(C)cccn3c(=O)c2/C=C(\C#N)S(=O)(=O)c2ccccc2)ccc1Cl	Mdm2 MdmX PPI 51.7 | Mdm2 MdmX conf inactive
COc1cc(C(=O)/C=C/c2cccnc2)c([N+](=O)[O-])cc1OC	Mdm2 MdmX PPI 55 (no result: MDM2 E3 inh, Dynein cargo inh) | Mdm2 MdmX conf inactive
O=c1cc(N2CCCCC2)c(-c2ccccc2)nn1Cc1c(Cl)cccc1Cl	Mdm2 MdmX PPI 56 | Mdm2 MdmX conf inactive
Cc1cccc(NC(=O)c2ccc(N3C(=O)C4CCCCC4C3=O)cc2)c1C (centres undefined)	none (no result: MDM2 E3 inh, Dynein cargo inh)
Cc1ccn2c(NCc3ccccc3)c(-c3cccc(SC4CCCCC4)c3)nc2c1	Mdm2 MdmX PPI 58 (no result: MDM2 E3 inh, Dynein cargo inh) | Mdm2 MdmX conf inactive
COc1ccc(NC(=O)C2CC(=O)N/C(=N/N=C/c3ccccc3)S2)cc1 (centres undefined)	Mdm2 MdmX PPI 79 | Mdm2 MdmX conf 59 | Full FLuc ctr 91
CCN1CCCC1CNC(=O)c1ccc2c(c1)NC(=O)/C(=C\c1ccc(C)cc1)S2 (centres undefined)	Mdm2 MdmX PPI 97.2 (no result: MDM2 E3 inh, Dynein cargo inh) | Mdm2 MdmX conf inactive | Full FLuc ctr 68.8
Oc1c(Cl)cc(Cl)cc1/C=C/c1ccc2cccc(O)c2n1	none
Cc1cc(C)c2oc(C(=O)Nc3ccc(S(=O)(=O)N4CCC(C)CC4)cc3)cc(=O)c2c1	none
Cc1ccc(NC(=O)C(=O)NCC2OCCc3ccccc32)cc1 (centres undefined)	none
O=C1/C(=C/c2cccc(Cl)c2)SC(=S)N1CCC(=O)N1CCCCC1CCO (centres undefined)	Mdm2 MdmX PPI 63 (no result: MDM2 E3 inh, Dynein cargo inh) | Mdm2 MdmX conf 41 | Full FLuc ctr 39
CC(C)(C)OC(=O)NCCCC[C@H](NC(=O)c1[nH]cnc1C(=O)N[C@@H](Cc1ccccc1)C(=O)OC(C)(C)C)C(=O)OC(C)(C)C	Mdm2 MdmX PPI 62 | Mdm2 MdmX conf inactive
CCCN1C=CC(=C2C(=O)c3ccccc3C2=O)C=C1	Mdm2 MdmX PPI 88 | Mdm2 MdmX conf 94 | Full FLuc ctr 55
Cc1cc(C)c2sc(N(CCCN(C)C)C(=O)c3ccc(S(=O)(=O)N4CCc5ccccc5C4)cc3)nc2c1	Mdm2 MdmX PPI 99, B2AR ag 51 (no result: MDM2 E3 inh, Dynein cargo inh) | Mdm2 MdmX conf 99 | Full FLuc ctr 42
CN(C(=O)c1cc(COc2ccc(F)cc2Cl)on1)C1CCCc2ccccc21 (centres undefined)	none (no result: MDM2 E3 inh, Dynein cargo inh)
CCCN1CCN(C(=S)Nc2ccc3nc(N4CCN(CC)CC4)cc(C)c3c2)CC1	Mdm2 MdmX PPI 50 | Mdm2 MdmX conf 43 | Full FLuc ctr 46
CC(=O)N1c2ccc(S(=O)(=O)NCC3CCC(C(=O)Nc4cc(C)ccn4)CC3)cc2CC1C (centres undefined)	none (no result: MDM2 E3 inh, Dynein cargo inh)
CCN(CC)c1ccc(C(=O)NNC(=O)CNC(=O)c2cccs2)cc1	none (no result: MDM2 E3 inh, Dynein cargo inh)
CCC(C)NC(=S)Nc1ccc2nc(N3CCN(CC)CC3)cc(C)c2c1 (centres undefined)	Mdm2 MdmX PPI 52 | Mdm2 MdmX conf inactive | Full FLuc ctr 61
CN(CC(=O)Nc1ccc(Cl)cc1)C(=O)CCc1nc2sc3c(c2c(=O)[nH]1)CCCC3	Mdm2 MdmX PPI 86 (no result: MDM2 E3 inh, Dynein cargo inh) | Mdm2 MdmX conf 50 | Full FLuc ctr 96
CC(=O)Nc1c2c3c(cccc3n(C)c1=O)C(=O)c1ccccc1-2	none
COc1cc(/C=C/c2ccc3cccc(O)c3n2)c(Br)cc1O	Mdm2 MdmX PPI 97.5 (no result: MDM2 E3 inh, Dynein cargo inh) | Mdm2 MdmX conf inactive | Full FLuc ctr inactive
CCOC(=O)N1CCC(NC(=O)c2ccc3c(c2)N=C(CC)c2cc(C)ccc2S3)CC1	Mdm2 MdmX PPI 61 (no result: MDM2 E3 inh, Dynein cargo inh) | Mdm2 MdmX conf 69 | Full FLuc ctr 52
COc1ccc(C(C(=O)NC2CCCC2)N(C(=O)c2ccoc2C)c2ccc(C)cc2)cc1 (centres undefined)	none
CC12CCC(=O)N1C(C(=O)NCc1ccc(Cl)cc1Cl)CS2 (centres undefined)	none (no result: MDM2 E3 inh, Dynein cargo inh)

Compound activity from PubChem BioAssay.
